Only some compounds are listed: those with a hit (about 2.5% of all), similar ones and a draw of the others.
PRMT1 inh = PRMT1 (human) inhibition, primary screen; 1.3% of 370,000 active; inhibition, % at 2.79 µM; recombinant PRMT1, activity-based probe fluorescence polarization; AID 652257;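 active means inhibition above about 21% made by adding two undisclosed values, limit read from the data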
HTRA1 inhibitor = HTRA1 (human) protease inhibition; recombinant HTRA1, FP-rhodamine activity-based probe, fluorescence polarization; inhibition, % at 5.96 µM; 0.5% of 340,000 active; Q92743; AID 504803; in the data active means inhibition above about 36%;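 further: 0% = enzyme with DMSO and 100% = wells lacking enzyme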
Target sequence (Q92743 whole entry, looked up): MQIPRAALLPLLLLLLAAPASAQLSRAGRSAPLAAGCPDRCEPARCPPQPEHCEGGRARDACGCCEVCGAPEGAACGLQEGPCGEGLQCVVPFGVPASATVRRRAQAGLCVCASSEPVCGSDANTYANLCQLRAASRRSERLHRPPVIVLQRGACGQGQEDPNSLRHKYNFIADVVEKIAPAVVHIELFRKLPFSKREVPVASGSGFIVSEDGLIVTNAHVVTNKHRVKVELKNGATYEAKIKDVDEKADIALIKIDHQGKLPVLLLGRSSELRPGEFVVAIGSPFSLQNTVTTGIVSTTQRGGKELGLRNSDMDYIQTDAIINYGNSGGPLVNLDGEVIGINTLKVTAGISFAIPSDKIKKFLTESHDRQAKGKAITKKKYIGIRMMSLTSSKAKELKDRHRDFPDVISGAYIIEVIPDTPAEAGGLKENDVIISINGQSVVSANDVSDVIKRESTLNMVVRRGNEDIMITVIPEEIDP
TCR CD3 inh = blocks the human TCR-CD3 interaction; TAMRA-labeled TCR probe fluorescence, biochemical; inhibition, % at 9.4 µM; 0.37% of 360,000 active; AID 651800; in the data active means inhibition above about 19%;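 further: recombinant mutant TCR 2C K166C tagged with TAMRA read by polarization; 0% = receptor in buffer alone and 100% = receptor with positive control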
SIAE primary = human SIAE inhibition, primary screen; SIAE FP-Rh probe binding, fluorescence polarization; inhibition, % at 9.66 µM; Q9HAT2; AID 1053197; 0.69% of 370,000 active;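 active means inhibition above a cutoff: mean of compounds within the control limits plus 3 SD of those, cut at about 17% in these data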;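 further: 0% = plate median of compound wells and 100% = probe without SIAE protein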
ABHD4 inh = ABHD4 (mouse) inhibition, primary FP screen. 0.54% of 370,000 active. AID 720543. Q8VD66. purified mABHD4, FP-Rh probe fluorescence polarization. inhibition, % at 8.92 µM;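 active means inhibition exceeding the mean over every tested compound plus 3 SD, cut at about 30% in these data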;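 further: 0% = plate median of compound wells and 100% = S159A mutant with DMSO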
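assay system = mABHD4 protein | compound dosing = single nominal dose of 8.92 µM, 0.89% DMSO final | read-out basis = percent inhibition of probe binding, normalized to plate controls | schedule = Enzyme–compound pre-incubation 45 min, then probe 60 min, both 25 °C | detection = fluorescence polarization, excitation 525 nm, emission 598 nm, BODIPY TMR filters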
PRMT1 confirm = confirmation of human PRMT1 inhibitors; shares compounds with PRMT1 inh; recombinant His-PRMT1, activity-based probe fluorescence polarization; inhibition, % at 2.79 µM; 42% of 3,300 active;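 active means mean inhibition across replicates above the hit cutoff derived for the earlier primary screen, cut at about 22% in these data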
Active calls of the source: *; nt = no result shown.

SMILES	PRMT1 inh	HTRA1 inhibitor	TCR CD3 inh	SIAE primary	ABHD4 inh	PRMT1 confirm
O=C(CCCn1cc([N+](=O)[O-])cn1)N1CCCCC1	-6	3	7	-1	0	nt
COCCCN(C(=O)C1=COCCO1)c1c(N)n(Cc2ccccc2)c(=O)[nH]c1=O	1	-6	-4	7	4	nt
COCCC1CCCCN1C(=O)c1ccc2nc(Cc3ccccc3F)oc2c1 (stereo unspecified)	2	-3	-12	0	-3	nt
COc1ccc(-c2cn(Cc3ccc([N+](=O)[O-])cc3)nn2)cc1	-1	-9	1	2	4	nt
COc1ccc(N2C(=O)CC(NCCNc3ccc([N+](=O)[O-])cn3)C2=O)cc1 (stereo unspecified)	36*	2	2	0	3	8
O=C(O)C1C2C=CC(O2)C1C(=O)NCc1ccccc1Br (stereo unspecified)	30*	4	2	-2	-11	2
COC1=C(Nc2ccccc2OC)C(=O)c2ccccc2C1=O	5	nt	-4	-1	1	nt
CS(=O)(=O)c1cccc(OCCCN2CCC(C(O)(c3ccccc3)c3ccccc3)CC2)c1	0	nt	2	2	4	nt
CCOC(=O)CSc1nnc(NCC(=O)OC)c(=O)[nH]1	56*	1	7	-1	1	54*
COc1ccc(-c2csc(=NCCO)n2-c2ccccc2)cc1	64*	0	1	1	-10	-2
O=C(c1ccccc1)N1CCN(C(=O)c2nn3c(C(F)(F)F)cc(-c4ccco4)nc3c2Br)CC1	30*	6	-4	15	20	3
Cc1ccc(NC(=O)c2cc(-c3ccc(C)o3)nc3ccccc23)cc1	49*	-25	-7	-6	-8	25*
S=c1[nH]c2cnc(Cl)nc2[nH]1	43*	4	-1	11	1	34*
COc1ccc2oc(C(=O)OCC(=O)N(C)CC(=O)Nc3ccc(C)cc3)c(C)c2c1	1	-15	6	-15	-6	nt
Cc1ccc(C)c(S(=O)(=O)N2CCN(C(=O)C3CCN(c4ncnc5sc(C)c(C)c45)CC3)CC2)c1	0	-35	5	-2	3	nt
CCOc1ccc(C(=O)NC2C(=O)N3C(C(=O)O)=C(COC(C)=O)CSC23)cc1OCC (stereo unspecified)	27*	3	5	-1	9	9
O=C(CNC(=O)c1ccc(Br)o1)Nc1cccc(S(=O)(=O)N2CCOCC2)c1	8	4	-10	1	0	nt
Cc1[nH]c(=S)c(C#N)c(C)c1C(=O)Nc1ccccc1	33*	2	1	1	10	13
Cc1cc(C)n(CCc2nc(-c3ccco3)cs2)n1	40*	9	11	7	4	57*
O=C(Cc1nnc(NC(=O)Nc2ccc(F)cc2)s1)NCc1ccccc1	2	nt	6	-8	-6	nt
O=C(NS(=O)(=O)c1cccc(F)c1)[C@H]1O[C@@H](n2ccc(=O)[nH]c2=O)[C@H](O)[C@@H]1O	0	nt	7	8	0	nt
S=C(Nc1ccccc1Cl)NC1CCN(Cc2ccccc2)CC1	25*	-1	4	9	-3	11
CC(C)CN(C(=O)CSc1nc(-c2ccccc2)cn1N)c1c(N)n(Cc2ccccc2)c(=O)[nH]c1=O	26*	-8	2	10	2	10
CC1CC(C)CN(C(=O)c2ccc(-c3ccc([N+](=O)[O-])cc3)o2)C1 (stereo unspecified)	35*	-12	-10	3	26	18
CN(C)CCCN1C(=O)c2cccc3c(Br)ccc(c23)C1=O	38*	4	-3	-4	-5	10
SMILES	PRMT1 inh	HTRA1 inhibitor	TCR CD3 inh	SIAE primary	ABHD4 inh	PRMT1 confirm
NC1=NC(=O)CC(C(=O)NCCc2ccccc2)S1 (stereo unspecified)	30*	0	6	-5	2	3
O=C(Nc1cccc(Cc2ccccc2)c1)Nc1cccc2[nH]c([C@@H]3O[C@H](CO)[C@@H](O)[C@H](O)[C@H]3O)nc12	5	nt	-2	13	11	nt
O=C(CSc1ccccn1)c1ccc(F)cc1	27*	-3	5	-3	0	24*
CC(=O)Nc1ccc(SCC(=O)c2cc(C)n(-c3ccccc3F)c2C)cc1	28*	-26	8	5	14	30*
O=C(C1CCN(C2CC(=O)N(c3ccc(F)cc3)C2=O)CC1)N1CCOCC1 (stereo unspecified)	46*	4	1	-9	0	3
CCCOc1ccc(CNC(=O)c2ccc3c(c2)N(CC)CCS3)cc1	28*	-8	-3	8	8	5
Cc1ccc(N=C2C(=O)Nc3ccccc32)cc1	-1	2	5	3	1	nt
O=C(O)c1cc(-c2ccc(/C=C3\NC(=O)N(c4ccccc4)C3=O)o2)ccc1Cl	6	5	0	14	9	nt
O=C(CN1CCN(c2ccc(O)cc2)CC1)NCC(=O)Nc1ccc(F)c(F)c1F	37*	2	0	9	24	2
O=C(CSc1nnc(CNC(=O)c2ccco2)o1)Nc1nc2ccccc2s1	56*	-2	-5	-6	7	0
CC(=O)c1cccc(NC(=O)/C(=C/c2ccco2)NC(=O)c2ccco2)c1	46*	0	1	-4	-5	27*
C=CCN(c1ccccc1C(=O)NCC(=O)O)S(=O)(=O)c1ccc(C)cc1	-3	-6	6	-1	10	nt
CCC(=O)/C=C1\Sc2ccc(OC)cc2N1CC	52*	0	1	0	-3	19
CCNc1nc(NCC)n2c(SCC(=O)Nc3ccccc3F)nnc2n1	27*	3	-3	-6	4	19
Cc1nonc1CN(C)C(=O)CC1C(=O)NCCN1Cc1ccccc1C(F)(F)F (stereo unspecified)	-1	4	6	2	-1	nt
C#Cc1ccc([C@@H]2C=C(C(=O)N3CCOCC3)O[C@H](OCC)[C@H]2CCCO)cc1	2	-1	1	6	2	nt
O=C(Nc1nccs1)c1ccc2c(=O)n3c(nc2c1)CCCCC3	-4	-3	3	-3	-1	nt
CCOC(=O)[C@]12CCCC=C1N(Cc1ccc3c(c1)OCO3)C(=O)[C@H](CC(=O)NCCc1ccccc1OC)C2	-1	nt	3	6	-5	nt
Cc1ccc(C(C)C)c(OCC(=O)NC(=S)Nc2ccccc2N2CCOCC2)c1	4	-5	6	-13	-9	nt
CCOC(=O)c1c(NC(C)=O)sc2c1CCN(Cc1ccccc1)C2	1	0	-8	3	10	nt
CC(Sc1nc(N)cc(=O)[nH]1)C(=O)Nc1cccc(Cl)c1 (stereo unspecified)	2	-9	3	-10	-4	nt
O=C(N[C@H](Cc1ccccc1)C(=O)NCc1ccccn1)[C@H]1O[C@@H](n2ccc(=O)[nH]c2=O)[C@H](O)[C@@H]1O	-1	nt	-1	-3	-1	nt
O=C(CSC1CC(=O)N(c2ccc(C(=O)O)cc2)C1=O)Nc1ccc(Cl)cc1 (stereo unspecified)	39*	9	5	-5	5	34*
CN(C)CC(=O)N[C@@H]1C[C@@H]2O[C@@H](CO)CC[C@@H]2O[C@@H]1CCc1ccc(-c2ccc(F)cc2)cc1	5	nt	nt	6	8	nt

Screening results from PubChem BioAssay.
